Consider 16 molecules from ChEMBL document CHEMBL1145243, “Synthesis and bladder smooth muscle relaxing properties of substituted 3-amino-4-aryl-(and aralkyl-)cyclobut-3-ene-1,2-diones” (Bioorg Med Chem Lett, 2005).

Molecules are shown by their SMILES.

Type in all cases: functional
The species named for test [1] is Rattus norvegicus. Put plainly: In vitro inhibitory concentration required to relax KCl-induced contractions in rat bladder detrusor muscle strips.
The species entered for test [2] is Rattus norvegicus. Put plainly: Percent of reversal of rat bladder detrusor muscle relaxation (resulting from compound treatment) by addition of glyburide.
The species named for test [3] is Rattus norvegicus. Description: In vitro inhibitory concentration required to relax KCl-induced contractions in rat aortic rings. Conditions: Aorta. A digest of the protocol: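 Rat aortic rings were contracted with KCl and then exposed to drug. The value is the drug concentration (μM) that relaxed the KCl-induced contraction by 50%, reported ± SE.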
[4] abbreviates: Rattus norvegicus, read-out: IC50.

In the case of `COc1ccc(-c2c(NCCc3cccc(C(F)(F)F)c3)c(=O)c2=O)cc1`, the IC50 in test [1] (setting [4]) was greater than 30 µM. The Reversal in test [2] is on record as 0%.
The like results for `CC(Nc1c(Cc2ccc(C#N)cc2)c(=O)c1=O)C(C)(C)C` (stereo not given) were, in that order, greater than 30 µM and 0%.
Take `CCC(C)(C)/N=c1/c(-c2ccc(OC)cc2)c(O)c1=O`: the values for the IC50 in test [1] (setting [4]) and in test [3] were 2.5 µM and 37.6 µM, respectively. Besides, in test [2], the Reversal is 0%.
The matching figures for `COc1ccc(-c2c(N(C)C(C)C)c(=O)c2=O)cc1`: 12 µM, 46.2 µM and 0%.
Consider `COc1ccc(-c2c(NCC(C)c3ccccc3)c(=O)c2=O)cc1` (stereo not given), for which, in test [1] (setting [4]), the half-maximal inhibitory concentration (IC50) was greater than 30 µM. In addition, the Reversal in test [2] was found to be 0%.
As for `CCC(C)(C)Nc1c(-c2ccc(OCCCc3ccccc3)cc2)c(=O)c1=O`, the IC50 entry in test [1] is “Contracted”.
In the case of `COc1ccc(-c2c(NC(C)c3ccccc3)c(=O)c2=O)cc1` (stereo not given), the IC50 in test [1] (setting [4]) amounted to 27 µM. The Reversal in test [2] amounted to 0%.
With `COc1ccc(Cc2c(NC(C)C(C)(C)C)c(=O)c2=O)cc1` (stereo not given), the IC50 in test [1] (setting [4]) is greater than 30 µM. Moreover, the Reversal in test [2] amounted to 0%.
For the molecule `C[C@@H](Nc1c(Nc2ccc(C#N)cc2)c(=O)c1=O)C(C)(C)C`, the figures for the IC50 in test [1] (setting [4]) and in test [3] were 0.37 µM and 0.064 µM, respectively. Also, the Reversal in test [2] is on record as 110%.
The like results for `CCc1cc(C#N)ccc1Nc1c(N[C@H](C)C(C)(C)C)c(=O)c1=O` were, in that order, 0.09 µM, 0.017 µM and 77%.
Regarding `COc1ccc(C(C(C)=O)c2c(NC(C)C(C)(C)C)c(=O)c2=O)cc1` (stereo not given), the IC50 in test [1] (setting [4]) is greater than 30 µM. Besides, the Reversal in test [2] came to 0%.
The like results for `CC(Nc1c(/C=C/c2ccc(Br)cc2)c(=O)c1=O)C(C)(C)C` (stereo not given) were, in that order, greater than 30 µM and 25%.
`CCC(C)(C)Nc1c(-c2cccnc2)c(=O)c1=O`: the IC50 in test [1] (setting [4]) was greater than 30 µM. The Reversal in test [2] stood at 0%.
The like results for `CC(Nc1c(/C=C/c2ccc(C#N)cc2)c(=O)c1=O)C(C)(C)C` (stereo not given) were, in that order, 2.94 µM and 0%.
Regarding `CC(=O)C(c1ccc(C(F)(F)F)cc1)c1c(NC(C)C(C)(C)C)c(=O)c1=O` (stereo not given), the IC50 in test [1] (setting [4]) was determined as 16.2 µM. The Reversal in test [2] is 0%.
Regarding `CCC(C)(C)/N=c1/c(-c2cccc(OC)c2)c(O)c1=O`, the IC50 entry in test [1] is “Contracted”; in test [1] (setting [4]), greater than 30 µM.
